Published values collected from several papers.
Protocols differ between the studies behind these lines.
Target: Serine/threonine-protein kinase PAK 1 (PAK1, Homo sapiens, UniProt Q13153)

| Structure (SMILES) | read-out | technique | tested at | remaining binding [%] |
| --- | --- | --- | --- | --- |
| c1cnn2ncc(-c3ccnc(N4CCC45COC5)n3)c2c1 | binding |  | 1 µM | 90 |
| CNC(=O)[C@@H]1CC[C@@H](n2c(-c3ccc4cnccc4c3)nc3ccc(C(=O)NCc4cccc(C(N)=O)c4)cc32)C1 | binding | competition with immobilised ligand | 1 µM | 100 |
| N[C@@H]1CCN(c2nccc(-c3cnn4ncccc34)n2)C1 | binding |  | 1 µM | 100 |
| C[C@@H]1CN(c2ccc3ncc(-c4ccc5[nH]nc(C6CC6)c5c4)n3n2)C[C@H](C)O1 | binding | competition with immobilised ligand | 50 nM | 100 |
| CN(C)c1ncnc(-c2ccc3nc(Nc4cc(CN5CCN(C(=O)CC(F)(F)F)CC5)ccn4)[nH]c3c2)c1Cl | cell-free assay | competition with immobilised ligand | 1 µM | 100 |
| CC1CCCN1c1nccc(-c2cnn3ncccc23)n1 (centres unmarked) | binding |  | 1 µM | 100 |
| Cc1nc(C2CCN(C(=O)c3ccc(OC(F)(F)F)cc3N)CC2)c2ncc(N3CCN(C)CC3)cc2n1 | cell-free assay | competition with immobilised ligand | 1 µM | 100 |
| F[C@@H]1CCN(c2nccc(-c3cnn4ncccc34)n2)C1 | binding |  | 1 µM | 100 |
| COc1cnc(Nc2cccc(S(N)(=O)=O)c2)nc1N1CCN(c2ccccc2)C(=O)C1 | binding | competition with immobilised ligand | 1 µM | 100 |
| N#Cc1ccccc1CSc1nnc2c(n1)[nH]c1ccccc12 | binding | competition with immobilised ligand | 10 µM | 80 |
| CN(CCCC(F)(F)F)c1nccc(-c2cnn3ncccc23)n1 | binding |  | 1 µM | 98 |
| O=C(NCCCN1CCOCC1)c1ccc(Nc2ncc(Cl)c(-c3ccc(Cl)s3)n2)cc1 | binding | competition with immobilised ligand | 1 µM | 98 |
| Cc1cc(C)c(-n2ccn3nc(-c4cccnc4)cc23)cc1NC(=O)c1cc(C#N)cc(S(F)(F)(F)(F)F)c1 | cell-free assay | competition with immobilised ligand | 0.1 µM | 82.2 |
| COc1ncc2cc3ccccc3nc2c1C#N | cell-free assay | competition with immobilised ligand | 5 µM | 97 |
| O=C(c1ccc(Nc2nccc(-c3cc4ccccc4s3)n2)cc1)N1CCC(N2CCCC2)CC1 | binding | competition with immobilised ligand | 1 µM | 80 |
| NS(=O)(=O)c1cc(NC(=O)Cc2ccccc2)ccc1Oc1cccc(Cl)c1 | cell-free assay | competition with immobilised ligand | 1 µM | 88 |
| CCN1CCN(Cc2ccc(C(=O)Nc3ccc(C)c(Oc4ccc5c(c4)CC(=O)N5)c3)cc2C(F)(F)F)CC1 | binding | competition with immobilised ligand | 1 µM | 100 |
| C[C@H](c1ccnc(Nc2nc3ccc(-c4cc(N(C)C)ncn4)cc3[nH]2)c1)N1CCN(C(=O)CC(F)(F)F)CC1 | cell-free assay | competition with immobilised ligand | 0.1 µM | 77 |
| O=C(NCC1CCOCC1)c1n[nH]cc1NC(=O)c1c(F)cccc1F | binding | competition with immobilised ligand | 1 µM | 100 |
| CO[C@@H](C)c1c(Nc2ccc([C@@H](N(C)C(=O)C3CCS(=O)(=O)CC3)C(F)(F)F)cc2)cnc2cc(Cl)nn12 | cell-free assay | competition with immobilised ligand | 1 µM | 83 |
| O=C(NCCCN1CCOCC1)c1ccc(Nc2nccc(-c3cc4ccccc4s3)n2)cc1 | binding | competition with immobilised ligand | 1 µM | 84 |
| O=C(Nc1cccnn1)N1CCC(=Cc2cccc(Oc3ccc(C(F)(F)F)cn3)c2)CC1 | cell-free assay | competition with immobilised ligand | 1 µM | 72 |
| CN(c1nccc(-c2cnn3ncccc23)n1)C1CC1 | binding |  | 1 µM | 100 |
